Laboratory results reported in ChEMBL document CHEMBL1134588, “[2',6'-Dimethyltyrosine]dynorphin A(1-11)-NH2 analogues lacking an N-terminal amino group: potent and selective kappa opioid antagonists” (J Med Chem, 2001).

Tests used:
[1] = biological target: Kappa-type opioid receptor (Cavia porcellus, UniProt P41144); experiment: Binding affinity was measured on opioid receptor kappa 1
Cavia porcellus = species on record: Cavia porcellus; experiment: Inhibitory concentration of compound was measured in guinea pig ileum(GPI) assay; type: functional
Method in brief: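 Isolated guinea pig ileum, measuring inhibition of electrically evoked contractions. Each preparation received a [Leu5]enkephalin dose-response curve as standard, and the IC50 values were normalized to it.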

Mus musculus = species on record: Mus musculus; experiment: Inhibitory concentration of compound was measured in mouse vas deferens assay; type: functional
Method in brief: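 Mouse vas deferens bioassay, measuring inhibition of electrically evoked contractions. A [Leu5]enkephalin standard dose-response curve was run on each vas preparation, and the IC50 values were normalized accordingly.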

[2] = biological target: Kappa-type opioid receptor (Cavia porcellus) (UniProt P41144); experiment: Antagonist activity was evaluated in the guinea pig ileum assay against U50,488- selective agonist of opioid receptor kappa 1; type: functional, tissue-based
Method in brief: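 Ke taken from agonist IC50 ratio in presence versus absence of antagonist; [Leu5]enkephalin dose-response on each ileum used to normalize IC50s. Three to six determinations, mean ± SEM.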

[3] = biological target: Delta-type opioid receptor (Mus musculus) (UniProt P32300); experiment: Antagonist activity was evaluated in the mouse vas deferens assay against DPDPE which is selective agonist of Delta receptor; type: functional, tissue-based
Method in brief: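 Mouse vas deferens, electrically evoked contractions; delta antagonism against DPDPE at fixed antagonist 30 nM to 10 µM. Ke obtained from agonist IC50 ratio with versus without antagonist; each vas preparation standardized with [Leu5]enkephalin dose-response. Means of three to six determinations ± SEM.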

[4] = biological target: Kappa-type opioid receptor (Cavia porcellus) (UniProt P41144); experiment: Antagonist activity was evaluated in the guinea pig ileum assay against Dyn A(1-13)-selective agonist of opioid receptor kappa 1; type: functional, tissue-based
[5] = biological target: Mu-type opioid receptor (Cavia porcellus) (UniProt P97266); experiment: Antagonist activity was evaluated in the guinea pig ileum assay against TAPP-selective agonist of Mu receptor; type: functional, tissue-based
Method in brief: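 Mu antagonism in guinea pig ileum (electrically evoked contractions) versus agonist TAPP, fixed antagonist concentrations 100 nM to 5 µM. Ke computed from shift in agonist IC50 (with/without antagonist), IC50s normalized against per-tissue [Leu5]enkephalin standard. Mean of three to six runs ± SEM.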

Kappa-type opioid receptor, sequence (P41144 whole entry): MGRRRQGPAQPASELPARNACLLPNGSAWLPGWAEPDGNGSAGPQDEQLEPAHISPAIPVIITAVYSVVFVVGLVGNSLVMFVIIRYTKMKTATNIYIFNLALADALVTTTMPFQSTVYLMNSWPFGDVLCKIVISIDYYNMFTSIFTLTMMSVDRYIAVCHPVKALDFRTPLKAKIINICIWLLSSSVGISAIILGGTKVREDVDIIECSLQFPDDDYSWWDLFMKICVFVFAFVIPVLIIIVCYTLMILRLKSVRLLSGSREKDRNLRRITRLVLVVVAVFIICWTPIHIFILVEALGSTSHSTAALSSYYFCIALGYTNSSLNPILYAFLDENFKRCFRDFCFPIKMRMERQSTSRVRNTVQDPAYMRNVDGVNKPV
Kappa-type opioid receptor (Cavia porcellus), sequence (P41144 whole entry): as above
Mu-type opioid receptor (Cavia porcellus), sequence (P97266 whole entry): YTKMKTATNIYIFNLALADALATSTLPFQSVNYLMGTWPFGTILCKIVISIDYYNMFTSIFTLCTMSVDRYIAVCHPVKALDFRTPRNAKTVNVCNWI
Delta-type opioid receptor (Mus musculus), sequence (P32300 whole entry): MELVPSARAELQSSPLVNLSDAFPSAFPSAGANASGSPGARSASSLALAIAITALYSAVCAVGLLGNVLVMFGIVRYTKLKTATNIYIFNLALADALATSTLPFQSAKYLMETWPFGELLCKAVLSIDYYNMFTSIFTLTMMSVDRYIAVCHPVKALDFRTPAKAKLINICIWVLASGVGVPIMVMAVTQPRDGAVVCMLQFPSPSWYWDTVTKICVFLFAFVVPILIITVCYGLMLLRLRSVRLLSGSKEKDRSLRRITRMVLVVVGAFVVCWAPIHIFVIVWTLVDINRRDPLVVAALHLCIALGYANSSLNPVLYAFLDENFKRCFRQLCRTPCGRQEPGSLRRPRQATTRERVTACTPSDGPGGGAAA

Row | SMILES | Ki [1] | IC50 (Mus musculus) | other results
1 | CC[C@H](C)[C@H](NC(=O)[C@H](CCCN=C(N)N)NC(=O)[C@H](CCCN=C(N)N)NC(=O)[C@H](CC(C)C)NC(=O)[C@H](Cc1ccccc1)NC(=O)[C@@H](C)NC(=O)CNC(=O)CCc1c(C)cc(O)cc1C)C(=O)N[C@@H](CCCN=C(N)N)C(=O)N1CCC[C@H]1C(=O)N[C@@H](CCCCN)C(N)=O | 3.84 nM | – | –
2 | CC[C@H](C)[C@H](NC(=O)[C@H](CCCN=C(N)N)NC(=O)[C@H](CCCN=C(N)N)NC(=O)[C@H](CC(C)C)NC(=O)[C@H](Cc1ccccc1)NC(=O)CNC(=O)CNC(=O)[C@@H](N)Cc1c(C)cc(O)cc1C)C(=O)N[C@@H](CCCN=C(N)N)C(=O)N1CCC[C@H]1C(=O)N[C@@H](CCCCN)C(N)=O | – | 0.377 nM | IC50 (Cavia porcellus): 0.502 nM
3 | CC[C@H](C)[C@H](NC(=O)[C@H](CCCNC(=N)N)NC(=O)[C@H](CCCNC(=N)N)NC(=O)[C@H](CC(C)C)NC(=O)[C@H](Cc1ccccc1)NC(=O)CNC(=O)CNC(=O)[C@@H](C)Cc1c(C)cc(O)cc1C)C(=O)N[C@@H](CCCNC(=N)N)C(=O)N1CCC[C@H]1C(=O)N[C@@H](CCCCN)C(N)=O | – | – | Ke [2]: 3.92 nM; Ke [3]: 3.22 µM; Ke [4]: 0.632 nM; Ke [5]: 925 nM
4 | CC[C@H](C)[C@H](NC(=O)[C@H](CCCNC(=N)N)NC(=O)[C@H](CCCNC(=N)N)NC(=O)[C@H](CC(C)C)NC(=O)[C@H](Cc1ccccc1)NC(=O)CNC(=O)CNC(=O)CCc1ccc(O)cc1)C(=O)N[C@@H](CCCNC(=N)N)C(=O)N1CCC[C@H]1C(=O)N[C@@H](CCCCN)C(N)=O | 30.7 nM | 722 nM | –
5 | CC[C@H](C)[C@H](NC(=O)[C@H](CCCN=C(N)N)NC(=O)[C@H](CCCN=C(N)N)NC(=O)[C@H](CC(C)C)NC(=O)[C@H](Cc1ccccc1)NC(=O)CNC(=O)CNC(=O)[C@@H](N)Cc1ccc(O)cc1)C(=O)N[C@@H](CCCN=C(N)N)C(=O)N1CCC[C@H]1C(=O)N[C@@H](CCCCN)C(N)=O | – | 12.9 nM | IC50 (Cavia porcellus): 0.456 nM
6 | CC[C@H](C)[C@H](NC(=O)[C@H](CCCN=C(N)N)NC(=O)[C@H](CCCN=C(N)N)NC(=O)[C@H](CC(C)C)NC(=O)[C@H](Cc1ccccc1)NC(=O)[C@@H](C)NC(=O)CNC(=O)[C@@H](C)Cc1c(C)cc(O)cc1C)C(=O)N[C@@H](CCCN=C(N)N)C(=O)N1CCC[C@H]1C(=O)N[C@@H](CCCCN)C(N)=O | 2.47 nM | – | –
7 | Oc1ccc2c3c1O[C@H]1c4[nH]c5c(c4C[C@@]4(O)[C@@H](C2)N(CC2CC2)CC[C@]314)C[C@@]1(O)[C@H]2Cc3ccc(O)c4c3[C@@]1(CCN2CC1CC1)[C@H]5O4 [NORBINALTORPHIMINE] | 0.81 nM | – | –
8 | CC[C@H](C)[C@H](NC(=O)[C@H](CCCNC(=N)N)NC(=O)[C@H](CCCNC(=N)N)NC(=O)[C@H](CC(C)C)NC(=O)[C@H](Cc1ccccc1)NC(=O)CNC(=O)CNC(=O)CCc1c(C)cc(O)cc1C)C(=O)N[C@@H](CCCNC(=N)N)C(=O)N1CCC[C@H]1C(=O)N[C@@H](CCCCN)C(N)=O | 3.49 nM | – | –
